Source: PMC10691213 (Proceedings of the National Academy of Sciences of the …, 2023)

Assays:
[1] = system: HEK293T cells; assay type: cell-based, human; settings: 500 nM anisomycin 1 h
Procedure, shortened: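 HEK293T cells were transiently transfected (polyethyleneimine) with FLAG-MLXIPL or TACC1 plasmid. Where indicated, cells were pre-treated with 50 μM SB203580 for 1 h at 37 °C, then given 500 nM anisomycin or 0.001% DMSO vehicle for 1 h at 37 °C. Lysates were clarified and equal protein (BCA) resolved on 5% gels with […] Phos-tag plus 50 μM MnCl2, or by standard SDS-PAGE, then immunoblotted.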

[2] = system: HEK293T cells; test: MS analysis of TACC1 / MLXIPL phosphopeptides isolated from HEK293T cells; assay type: cell-based, human; settings: serum-starved, 500 nM trametinib pre-treatment 1 h, EGF 5 min

Structure (SMILES): C[S+]([O-])c1ccc(-c2nc(-c3ccncc3)c(-c3ccc(F)cc3)[nH]2)cc1 (stereo not drawn) [SB203580]
- anisomycin-induced MLXIPL phosphorylation (mobility shift) ([1]; 50 μM SB203580 pre-treatment 1 h): partly dependent on p38α/β

Structure (SMILES): CC(=O)Nc1cccc(-n2c(=O)n(C3CC3)c(=O)c3c(Nc4ccc(I)cc4F)n(C)c(=O)c(C)c32)c1 [trametinib]
- EGF-stimulated TACC1 Ser231 phosphorylation [2]: blocked

Structure (SMILES): COc1ccc(C[C@H]2NC[C@H](O)[C@H]2OC(C)=O)cc1 [Anisomycin, anisomycin]
- phosphorylation of TACC1 (mobility shift) [1]: did not induce phosphorylation
